CaV13 FRET inh: Disruptors of the CACNA1D IQ motif to Ca2+-dependent inactivation inhibitor domain association, primary screening, Förster resonance energy transfer in intact living …. HEK cells, CFP/YFP FRET ICDI-IQ, plate reader, 10 min; percent FRET-ratio fall versus neutral wells. inhibition, % at 12.3 µM. actives 0.098% (n = 340,000). AID 743397;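 active = mean replicate inhibition of at least 30% and at least 1% of replicates passing that level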;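 note: 0% = median of the neutral control wells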
CendR NRP1 mod: NRP-1/CendR interaction modulation | actives 0.85% (n = 360,000) | FAM-RPARPAR peptide binding to NRP-1, fluorescence polarization | O14786 | inhibition, % at 25 µM;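 active = inhibition or corrected inhibition above about 18%, plus a signal ratio from 0.5 to 1.5, limit read from the data, passing the limit was not always enough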
FAS TE block: FAS thioesterase (human) inhibition. inhibition, % at 15 µM. recombinant FAS-TE, OMFH fluorogenic substrate, fluorescence endpoint. P49327. actives 0.67% (n = 360,000);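 active = compounds whose normalised, plate-corrected inhibition of enzyme fluorescence in the single-dose primary screen is 50% or more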;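 note: 0% = DMSO with enzyme and 100% = substrate without enzyme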
Arr AP2 block: blocks beta-arrestin peptide binding to AP2 adaptin; FITC-arrestin peptide / GST-AP2 beads, flow cytometry; AP2 beta2 appendage carries R879A mutation; inhibition, % at 10 µM; actives 0.31% (n = 340,000); AID 504490;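 active = inhibition above a set limit, near 3 SD of compounds lacking own fluorescence, cut at about 54% in these data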;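 note: plate controls were DMSO wells for no effect and 5 µM unlabelled arrestin peptide for full effect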
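Test system: GST-tagged AP2 beta2-adaptin appendage (R879A) on 4 µm glutathione beads; also added: fluorescein-tagged arrestin peptide at 50 nM final; timing: 12 min plus 1 h, RT; signal: flow cytometry, FL1 (488/535 nm); read-out: percent drop in bead-associated FITC signal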
ADAM17 inh: inhibitors of human ADAM17; inhibition, % at 6.95 µM; recombinant ADAM17, EDANS/DABCYL FRET peptide cleavage; actives 0.83% (n = 370,000); P78536; AID 720648;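 active = inhibition above the mean of compounds lying between control limits plus 3 SD, set per campaign, cut at about 8.5% in these data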;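 note: 0% = DMSO-only wells as the low control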
ADAM10 inh: inhibitors of human ADAM10; O14672; AID 720582; inhibition, % at 7 µM; recombinant ADAM10, EDANS/DABCYL FRET peptide cleavage, 3 h; actives 0.62% (n = 370,000);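 active = inhibition above a per-campaign cutoff equal to the mean of compounds falling between control-based bounds plus 3 SD, cut at about 20% in these data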;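 note: 0% = DMSO wells while the 100% control is not disclosed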
FAS-TE conf: confirmation of human fatty acid synthase thioesterase inhibitors. inhibition, % at 15 µM. recombinant FAS-TE, OMFH fluorogenic substrate, fluorescence. shares compounds with FAS TE block. actives 45% (n = 2,300);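 active = compounds inhibiting the enzyme by at least 50% at 15 µM in any one of the replicates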;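 note: 0% = enzyme with DMSO only and 100% = wells lacking enzyme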
Active calls of the source: *; i = inactive; x = no result given. Shown are actives, neighbours in structure and some others; about 2.9% of the full set was active somewhere.

SMILES	CaV13 FRET inh	CendR NRP1 mod	FAS TE block	Arr AP2 block	ADAM17 inh	ADAM10 inh	FAS-TE conf
COc1ccc([C@H]2CC(=O)C=C(c3ccc(F)cc3OCc3ccccc3)C2)cc1	-11	2	24	17	-2	3	x
O=C(CSc1nc2ccccc2n1S(=O)(=O)c1cccc([N+](=O)[O-])c1)NCCc1ccccc1	-3	4	76*	12	-2	5	69*
COc1ccccc1NS(=O)(=O)c1cc(NC(=O)c2sccc2C)ccc1N1CCCC1	-6	6	58*	-11	7	16	3
COc1ccc(Oc2c(-c3ccc(O)cc3O)n[nH]c2C)cc1	-4	2	-152	-1	4	2	x
Cc1ccccc1-c1cnc(C(O)c2ccc(F)cc2C)[nH]1 (centres undefined)	-9	-1	-9	x	-1	-4	x
O=C(Cn1cc([N+](=O)[O-])ccc1=O)NCc1ccc(Cl)cc1Cl	x	14	56*	-6	3	-3	55*
O=C(CCN1C(=O)CC1c1ccco1)N1CCOCC1 (centres undefined)	x	2	-3	x	x	x	x
Nc1sccc1C(=O)NCCN1CCOCC1	-11	-2	x	x	-9	-25	x
COc1ccc(CCC(=O)Nc2ccc(S(=O)(=O)N3CCOCC3)cc2)cc1OC	-15	-7	-6	x	-2	-5	x
CS(=O)(=O)c1ccc(NC(=O)c2cccc(-n3cnnn3)c2)cc1	-1	14	1	-14	0	-5	x
O=c1[nH]c(C2CCCN(S(=O)(=O)c3cccc(Cl)c3)C2)nc2c1nnn2Cc1ccc2c(c1)OCCO2 (centres undefined)	-16	0	54*	8	-1	5	16
CC(CC(=O)Nc1cc([N+](=O)[O-])ccc1Cl)c1ccccc1 (centres undefined)	0	2	48	3	-5	-4	x
O=C1NC(Cc2ccccc2)c2nc3ccc(Cl)cc3c(=O)n2-c2cc3ccccc3cc21 (centres undefined)	-7	-11	78*	x	0	-1	11
O=C1CC(/C=C/c2ccccc2)(C(=O)NC2CCCC2)N1c1ccc(S(=O)(=O)N2CCCC2)cc1 (centres undefined)	-3	-2	75*	31	-2	-8	9
Cc1ccc(S(=O)(=O)N/N=C2/CCCCC2C2CCCCC2)cc1[N+](=O)[O-] (centres undefined)	-6	6	31	36	5	-3	x
O=C(NC(=S)Nc1cccc(C(F)(F)F)c1)c1ccc2nonc2c1	-4	8	51*	8	3	8	20
Cc1ccc(C)c(Oc2cc(NC(=O)CCCn3nc(C)c([N+](=O)[O-])c3C)cc([N+](=O)[O-])c2)c1	-4	-2	34	1	-1	-8	x
O=C(c1ccc2c(c1)OCO2)N1CCC2(CC1)Oc1ccc(Cl)cc1C(=O)C21CC(c2ccccc2)=NO1 (centres undefined)	-11	-3	54*	1	0	-1	6
COc1ccc(NC(=O)c2nc[nH]c2C(=O)N[C@H](C)c2ccccc2)cc1	-3	-2	56*	19	6	14	50*
COc1ccc(CC(=O)Nc2nc(OCCN3CCCC3=O)cnc2-c2cccc(C(F)(F)F)c2)cc1	-6	-8	-3	x	-5	-14	x
Nn1c(SCC(=O)N2c3ccccc3Sc3ccc(Cl)cc32)nnc1-c1cc(-c2ccc(F)cc2)n[nH]1	x	x	x	x	6	-4	x
O=C(Nc1cccc(Cl)c1)C1C2CCC3C(CCC21)C3(Cl)Cl (centres undefined)	-19	-3	35	0	7	14	x
CC(C)(C)NC(=O)CC1C[C@H](C(=O)N2CCOCC2)[C@@]2(CCC3CCCC3)c3[nH]c4ccccc4c3CCN2C1=O (some centres undefined)	-6	-16	81*	-1	2	3	76*
CCCCc1c(-c2ccccc2OC)ncn1CCc1ccccc1Cl	-9	-8	16	x	0	-2	x
COc1ccc(OC)c(CNC(=O)CCNC(=O)Cn2ccc3ccccc3c2=O)c1	-3	13	-6	3	-1	6	x
SMILES	CaV13 FRET inh	CendR NRP1 mod	FAS TE block	Arr AP2 block	ADAM17 inh	ADAM10 inh	FAS-TE conf
CCCCCCn1c(=O)c(F)cn(Cc2ccc(OC)c([N+](=O)[O-])c2)c1=O	x	6	58*	3	0	5	57*
CC1=C(C(=O)N(C(C)C)C(C)C)CC(CC(=O)NC(c2ccccc2)c2ccccc2)C(=O)N1Cc1ccc(C(C)(C)C)cc1 (centres undefined)	-4	-5	18	x	1	-2	x
O=C(Nc1ccc(Br)cc1)c1cccc(-n2cnnn2)c1	-3	0	52*	-1	2	2	31*
O=C(COC(=O)c1cc([N+](=O)[O-])ccc1N1CCOCC1)NCc1ccc(Cl)cc1Cl	-6	3	93*	10	2	-7	93*
C[C@@H]1CN([C@@H](C)CO)C(=O)CCCn2cc(nn2)CO[C@H]1CN(C)C(=O)c1ccc(N2CCN(C)CC2)cc1	-5	x	x	x	-5	-13	x
CCCC1NC(=O)c2cc3ccccc3cc2-n2c1nc1cc(Cl)ccc1c2=O (centres undefined)	-5	-5	73*	x	0	4	35
COC(=O)CNC(=O)CSc1nnc(-c2ccc(OC)cc2)n1CC(C)C	-3	8	-4	6	-2	-1	x
CCOC(=O)[C@]12CCCCC/C=C\1N(Cc1ccc(OC)cc1)C(=O)[C@H]2CC(=O)N1CCCCC1	x	x	x	x	0	5	x
NC(=O)CC[C@H](NC(=O)c1ccc(F)cc1)C(=O)OCC(=O)Nc1c(F)c(F)c(F)c(F)c1F	-4	-5	-4	-3	-1	0	x
CCOC1=C2[C@@H](CN(S(=O)(=O)c3ccc(C)cc3)[C@H]2c2ccccc2)[C@H]2C(=O)N(Cc3ccccc3)C(=O)[C@H]2C1	-6	1	76*	x	-1	-3	19
O=C(COc1ccc(Cl)cc1)NCc1nnc(SCC(=O)Nc2ccccc2)o1	-5	16	-1	-6	-2	0	x
O=C(C1CCCO1)N1CCN(C2=Nc3ccccc3Sc3ccccc32)CC1 (centres undefined)	x	x	x	x	-1	1	x
COc1cc2cc(CN(Cc3cccs3)C(=S)Nc3ccccc3)c(=O)[nH]c2cc1OC	-19	3	79*	1	-32	-115	31

Screens: PubChem, several laboratories
